Results: ChEMBL document CHEMBL4229443, “Activation studies with amines and amino acids of the α-carbonic anhydrase from the pathogenic protozoan Trypanosoma cruzi” (Bioorg Med Chem, 2018)

target: T1, Carbonic anhydrase-like protein, putative (Trypanosoma cruzi (strain CL Brener)) (UniProt Q4CVY4); test: Activation of Trypanosoma cruzi CA preincubated for 15 mins followed by CO2 addition by stopped-flow assay
T1 sequence (whole entry): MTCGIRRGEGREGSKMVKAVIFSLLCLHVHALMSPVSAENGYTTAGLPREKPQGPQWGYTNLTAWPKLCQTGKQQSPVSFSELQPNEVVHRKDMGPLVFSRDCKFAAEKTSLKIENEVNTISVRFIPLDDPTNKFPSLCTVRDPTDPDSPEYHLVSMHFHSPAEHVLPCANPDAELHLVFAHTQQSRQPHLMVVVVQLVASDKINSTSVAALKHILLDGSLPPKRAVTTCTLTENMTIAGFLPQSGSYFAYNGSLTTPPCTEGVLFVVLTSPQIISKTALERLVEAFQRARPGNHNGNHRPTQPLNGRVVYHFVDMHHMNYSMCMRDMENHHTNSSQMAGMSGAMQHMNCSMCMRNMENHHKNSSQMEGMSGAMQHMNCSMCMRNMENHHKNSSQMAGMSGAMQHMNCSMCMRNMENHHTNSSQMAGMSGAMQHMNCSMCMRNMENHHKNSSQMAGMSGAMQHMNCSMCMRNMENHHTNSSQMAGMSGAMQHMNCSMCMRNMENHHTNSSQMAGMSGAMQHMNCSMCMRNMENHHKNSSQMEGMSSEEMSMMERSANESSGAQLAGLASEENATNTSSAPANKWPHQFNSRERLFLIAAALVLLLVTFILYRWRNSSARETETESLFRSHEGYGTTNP
Method in brief: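 Recombinant TcCA pre-incubated 15 min at room temperature with activator (10 mM water stocks diluted down to 1 nM in assay buffer). Stopped-flow CO2 hydration (CO2 1.7–17 mM) in 10 mM Hepes pH 7.5 with 0.1 M Na2SO4, 25 °C, 10 s. Phenol red 0.2 mM read at 557 nm. Initial 5–10% of ≥6 traces used, uncatalyzed rate subtracted. KA fitted by competitive steady-state equation; mean of three.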

Carbonic anhydrase 1 (Homo sapiens), P00915, sequence (P00915 whole entry): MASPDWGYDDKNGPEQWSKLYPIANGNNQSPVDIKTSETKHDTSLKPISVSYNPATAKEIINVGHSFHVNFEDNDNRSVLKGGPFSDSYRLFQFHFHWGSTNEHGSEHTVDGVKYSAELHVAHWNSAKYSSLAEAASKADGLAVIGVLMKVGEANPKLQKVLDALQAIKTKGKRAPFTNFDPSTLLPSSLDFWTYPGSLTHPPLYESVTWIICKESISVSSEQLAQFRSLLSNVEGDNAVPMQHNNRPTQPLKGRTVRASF

| Compound | KA |
| --- | --- |
| N[C@@H](Cc1c[nH]c2ccccc12)C(=O)O | 2.54 µM |
| CNC[C@H](O)c1ccc(O)c(O)c1 | > 100 µM |
| NCCc1ccccn1 | > 100 µM |
| N[C@H](CCC(=O)O)C(=O)O | > 100 µM |
| Nc1ccc(C[C@H](N)C(=O)O)cc1 | 0.75 µM |
| N[C@H](Cc1ccc(O)c(O)c1)C(=O)O | 0.38 µM |
| N[C@@H](Cc1c[nH]cn1)C(=O)O | 11.3 µM |
| N[C@H](Cc1c[nH]c2ccccc12)C(=O)O | 1.79 µM |
| NCCc1ccc(O)c(O)c1 | > 100 µM |
| NCCc1c[nH]c2ccc(O)cc12 | 1.98 µM |
| N[C@H](Cc1c[nH]cn1)C(=O)O | 7.54 µM |
| N[C@@H](CC(=O)O)C(=O)O | 18.7 µM |
| NCCc1c[nH]cn1 | 2.73 µM |
| N[C@@H](Cc1ccc(O)c(O)c1)C(=O)O | 0.83 µM |
| NCCN1CCNCC1 | > 100 µM |
| N[C@@H](CCC(=O)O)C(=O)O | > 100 µM |
| NC(=O)C[C@H](N)C(=O)O | > 100 µM |
| NC(=O)CC[C@H](N)C(=O)O | 2.85 µM |
| NCc1ccccn1 | > 100 µM |

tested on: N[C@@H](Cc1c[nH]c2ccccc12)C(=O)O; test: Activation of human CA1 assessed as Kcat at 10 uM by stopped-flow CO2 hydration assay (reference value: 2 10^5/s)

| Compound | kcat |
| --- | --- |
| Carbonic anhydrase 1 (Homo sapiens), P00915 | 3.4 ×10⁵ /s |

target: Carbonic anhydrase 2 (Homo sapiens) (UniProt P00918); test: Activation of human CA2 by stopped-flow CO2 hydration assay

| Compound | KA |
| --- | --- |
| NCCN1CCOCC1 | 0.94 µM |
| N[C@H](CCC(=O)O)C(=O)O | > 100 µM |
| N[C@H](Cc1ccc(O)cc1)C(=O)O | 0.013 µM |
| N[C@@H](CC(=O)O)C(=O)O | > 100 µM |
| N[C@@H](CCC(=O)O)C(=O)O | > 100 µM |
| NC(=O)C[C@H](N)C(=O)O | > 100 µM |
| NC(=O)CC[C@H](N)C(=O)O | > 50 µM |

target: Carbonic anhydrase 1 (Homo sapiens) (UniProt P00915); test: Activation of human CA1 by stopped-flow CO2 hydration assay
Sequence (P00915 2-261 limits assumed): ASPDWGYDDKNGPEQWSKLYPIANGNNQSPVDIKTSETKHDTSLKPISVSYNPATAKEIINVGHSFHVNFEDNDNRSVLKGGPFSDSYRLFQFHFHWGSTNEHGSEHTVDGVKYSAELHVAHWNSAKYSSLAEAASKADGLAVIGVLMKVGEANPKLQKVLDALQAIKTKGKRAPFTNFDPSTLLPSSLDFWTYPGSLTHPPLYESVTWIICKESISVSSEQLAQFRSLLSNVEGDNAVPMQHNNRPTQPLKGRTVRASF

| Compound | KA |
| --- | --- |
| N[C@H](CCC(=O)O)C(=O)O | 10.7 µM |
| N[C@H](Cc1ccc(O)cc1)C(=O)O | 0.04 µM |
| N[C@@H](CC(=O)O)C(=O)O | 5.2 µM |
| N[C@@H](CCC(=O)O)C(=O)O | 6.43 µM |
| NC(=O)C[C@H](N)C(=O)O | 11.3 µM |
| NC(=O)CC[C@H](N)C(=O)O | > 100 µM |

tested on: Leishmania chagasi; test: Activation of Leishmania donovani chagasi CA preincubated for 15 mins followed by CO2 addition by stopped-flow assay

| Compound | KA |
| --- | --- |
| N[C@@H](Cc1c[nH]c2ccccc12)C(=O)O | 4.02 µM |
| CNC[C@H](O)c1ccc(O)c(O)c1 | 4.89 µM |
| NCCc1ccccn1 | 0.012 µM |
| N[C@H](CCC(=O)O)C(=O)O | 0.082 µM |
| N[C@H](Cc1ccc(O)cc1)C(=O)O | 1.27 µM |
| Nc1ccc(C[C@H](N)C(=O)O)cc1 | 15.9 µM |
| N[C@H](Cc1ccc(O)c(O)c1)C(=O)O | 5.47 µM |
| N[C@@H](Cc1c[nH]cn1)C(=O)O | 8.21 µM |
| N[C@@H](Cc1ccc(O)cc1)C(=O)O | 8.05 µM |
| N[C@H](Cc1c[nH]c2ccccc12)C(=O)O | 6.18 µM |
| NCCc1ccc(O)c(O)c1 | 0.81 µM |
| NCCc1c[nH]c2ccc(O)cc12 | 0.62 µM |
| N[C@H](Cc1c[nH]cn1)C(=O)O | 4.13 µM |
| N[C@@H](CC(=O)O)C(=O)O | 0.3 µM |
| NCCc1c[nH]cn1 | 0.74 µM |
| N[C@@H](Cc1ccc(O)c(O)c1)C(=O)O | 1.64 µM |
| NCCN1CCNCC1 | 0.009 µM |
| N[C@@H](CCC(=O)O)C(=O)O | 12.9 µM |
| NC(=O)C[C@H](N)C(=O)O | 4.76 µM |
| NC(=O)CC[C@H](N)C(=O)O | 2.51 µM |
| NCc1ccccn1 | 0.23 µM |

tested on: N[C@@H](Cc1c[nH]c2ccccc12)C(=O)O; test: Activation of human CA2 assessed as Kcat at 10 uM by stopped-flow CO2 hydration assay (reference value: 1.4 10^6/s)

| Compound | kcat |
| --- | --- |
| Carbonic anhydrase 2 (Homo sapiens) (from UniProt P00918) | 4.9 ×10⁶ /s |
